Legend:
Assay type in all cases: functional
Fusarium solani [1] = test: Antifungal activity against Fusarium solani assessed as growth inhibition at 10 ppm after 4 days relative to untreated control; settings: 96 h, read-out: GI
Method in brief: (§1)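 Fungal cultures kept on potato dextrose agar (PDA) and subcultured on fresh medium for 3 days before testing. PDA plates held kava lactones dissolved in water at 10 or 50 ppm. Plates were inoculated with plugs from the actively growing fungal margin and incubated at 25 °C for 4 days. Distilled-water controls. Completely randomized design, at least three replicates, ANOVA.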

Fusarium oxysporum [2] = test: Antifungal activity against Fusarium oxysporum assessed as growth inhibition at 10 ppm after 4 days relative to untreated control; settings: 96 h, read-out: GI; method in brief: as §1
Lactuca sativa [3] = test: Herbicidal activity against Lactuca sativa cv. Great Lakes 366 (lettuce) assessed as inhibition of shoot length at 10 ppm relative to untreated control
Method in brief: (§2)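 Pure reference kava lactones diluted to 1 and 10 ppm. Seeds were sterilized in 1% sodium hypochlorite for 30 min and rinsed in distilled water; germination >80%. Five replicates were incubated at 25 °C, 4000 lx, 8/16 h day/night, 75% humidity. Distilled-water controls. After 7 days, germinated seeds were counted and shoot and root lengths measured.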

[4] = system: Colletotrichum gloeosporioides; test: Antifungal activity against Colletotrichum gloeosporioides assessed as growth inhibition at 10 ppm after 4 days relative to untreated control; settings: 96 h, read-out: GI; method in brief: as §1
[5] = system: Colletotrichum gloeosporioides; test: Antifungal activity against Colletotrichum gloeosporioides assessed as growth inhibition at 50 ppm after 4 days relative to untreated control; settings: 96 h, read-out: GI; method in brief: as §1
Lactuca sativa [6] = test: Herbicidal activity against Lactuca sativa cv. Great Lakes 366 (lettuce) assessed as inhibition of root length at 10 ppm relative to untreated control; method in brief: as §2
Lactuca sativa [7] = test: Herbicidal activity against Lactuca sativa cv. Great Lakes 366 (lettuce) assessed as inhibition of germination at 10 ppm relative to untreated control; method in brief: as §2
Fusarium solani [8] = test: Antifungal activity against Fusarium solani assessed as growth inhibition at 50 ppm after 4 days relative to untreated control; settings: 96 h, read-out: GI; method in brief: as §1
Trichoderma viride [9] = test: Antifungal activity against Hypocrea rufa assessed as growth inhibition at 50 ppm after 4 days relative to untreated control; settings: 96 h, read-out: GI; method in brief: as §1
Lactuca sativa [10] = test: Herbicidal activity against Lactuca sativa cv. Great Lakes 366 (lettuce) assessed as inhibition of germination at 1 ppm relative to untreated control; method in brief: as §2
Echinochloa crus-galli [11] = test: Herbicidal activity against Echinochloa crus-galli (barnyard grass) assessed as inhibition of root length at 1 ppm relative to untreated control; method in brief: as §2
Echinochloa crus-galli [12] = test: Herbicidal activity against Echinochloa crus-galli (barnyard grass) assessed as inhibition of germination at 1 ppm relative to untreated control; method in brief: as §2
Fusarium oxysporum [13] = test: Antifungal activity against Fusarium oxysporum assessed as growth inhibition at 50 ppm after 4 days relative to untreated control; settings: 96 h, read-out: GI; method in brief: as §1
Echinochloa crus-galli [14] = test: Herbicidal activity against Echinochloa crus-galli (barnyard grass) assessed as inhibition of shoot length at 1 ppm relative to untreated control; method in brief: as §2
Trichoderma viride [15] = test: Antifungal activity against Hypocrea rufa assessed as growth inhibition at 10 ppm after 4 days relative to untreated control; settings: 96 h, read-out: GI; method in brief: as §1
Echinochloa crus-galli [16] = test: Herbicidal activity against Echinochloa crus-galli (barnyard grass) assessed as inhibition of germination at 10 ppm relative to untreated control; method in brief: as §2
Lactuca sativa [17] = test: Herbicidal activity against Lactuca sativa cv. Great Lakes 366 (lettuce) assessed as inhibition of root length at 1 ppm relative to untreated control; method in brief: as §2
Echinochloa crus-galli [18] = test: Herbicidal activity against Echinochloa crus-galli (barnyard grass) assessed as inhibition of root length at 10 ppm relative to untreated control; method in brief: as §2
Lactuca sativa [19] = test: Herbicidal activity against Lactuca sativa cv. Great Lakes 366 (lettuce) assessed as inhibition of shoot length at 1 ppm relative to untreated control; method in brief: as §2
Echinochloa crus-galli [20] = test: Herbicidal activity against Echinochloa crus-galli (barnyard grass) assessed as inhibition of shoot length at 10 ppm relative to untreated control; method in brief: as §2

SMILES	inhibition of growth at 10 ppm (Fusarium solani [1]) [%]	inhibition of growth at 10 ppm (Fusarium oxysporum [2]) [%]	inhibition at 10 ppm (Lactuca sativa [3]) [%]	inhibition of growth at 10 ppm [4] [%]	inhibition of growth at 50 ppm [5] [%]	inhibition at 10 ppm (Lactuca sativa [6]) [%]	inhibition at 10 ppm (Lactuca sativa [7]) [%]	inhibition of growth at 50 ppm (Fusarium solani [8]) [%]	inhibition of growth at 50 ppm (Trichoderma viride [9]) [%]	inhibition at 1 ppm (Lactuca sativa [10]) [%]	inhibition at 1 ppm (Echinochloa crus-galli [11]) [%]	inhibition at 1 ppm (Echinochloa crus-galli [12]) [%]	inhibition of growth at 50 ppm (Fusarium oxysporum [13]) [%]	inhibition at 1 ppm (Echinochloa crus-galli [14]) [%]	inhibition of growth at 10 ppm (Trichoderma viride [15]) [%]	inhibition at 10 ppm (Echinochloa crus-galli [16]) [%]	inhibition at 1 ppm (Lactuca sativa [17]) [%]	inhibition at 10 ppm (Echinochloa crus-galli [18]) [%]	inhibition at 1 ppm (Lactuca sativa [19]) [%]	inhibition at 10 ppm (Echinochloa crus-galli [20]) [%]
COc1cc(/C=C/c2ccccc2)oc(=O)c1 [DESMETHOXYYANGONIN]	27.4	11.6	82.4	0	22.2	63.3	59.2	33.9	0	48.1	46.4	43.3	24.6	31.7	0	60	50.3	51.3	74.9	59.9
COC1=CC(=O)O[C@@H](CCc2ccccc2)C1 [DIHYDROKAWAIN]	0	10.1	74.3	0	33.3	15.6	25.9	38.7	16.2	–	53.1	46.7	21.7	56.6	0	50	–	58.9	–	61.2
COC1=CC(=O)O[C@@H](CCc2ccc3c(c2)OCO3)C1 [DIHYDROMETHYSTICIN]	40.3	18.8	76.5	0	27.8	74.8	89.9	48.4	0	–	32.1	50	31.9	48.6	0	56.7	–	48.2	–	55.6
COc1ccc(/C=C/c2cc(OC)cc(=O)o2)cc1 [YANGONIN]	–	–	78.6	–	0	68	59.2	41.9	0	44.4	42.9	56.7	39.1	53.1	–	56.7	36.1	43.8	63.1	58.2
COC1=CC(=O)O[C@@H](/C=C/c2ccccc2)C1 [KAVAIN]	29	0	86.1	0	0	62.6	59.2	29	0	51.9	39.7	46.7	17.4	–	0	46.7	59.9	46.9	75.9	47.6
COC1=CC(=O)O[C@@H](/C=C/c2ccc3c(c2)OCO3)C1 [METHYSTICIN]	37.1	11.6	73.3	0	0	53.1	55.6	33.9	0	48.1	75.4	50	36.2	55	0	60	61.2	83.9	71.1	56

— ChEMBL document CHEMBL3046625, “Herbicidal and Fungicidal Activities of Lactones in Kava (Piper methysticum)” (2006)
